Results from ChEMBL document CHEMBL3351537, “Design, synthesis and biological evaluation of 4-fluoropyrrolidine-2-carbonitrile and octahydrocyclopenta[b]pyrrole-2-carbonitrile derivatives as dipeptidyl peptidase IV inhibitors” (Eur J Med Chem, 2014).
Activity calls are given as the source filed them. No cut-off for these calls is given here.

How the values were obtained:
Mus musculus [1] = test: Reduction in plasma triglyceride content in C57BKS db/db mouse at 15 mg/kg/day, po (reference value: 1.01 +/- 0.09 mM); format: functional
[2] = Mean residence time in Sprague-Dawley rat at 20 mg/kg, po; format: ADME, organism-based; set-up: dose 20 mg/kg, route oral; conditions: in vivo
Procedure, shortened: (§1)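 SD rats dosed orally or intravenously. Blood sampled after dosing and spun to plasma. Plasma deproteinized with methanol containing internal standard, centrifuged, supernatant diluted in methanol and centrifuged again. Compound levels measured by LC/MS/MS. PK parameters were derived from these plasma concentrations.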

Mus musculus [3] = test: Reduction in free fatty acid in C57BKS db/db mouse at 15 mg/kg/day, po (reference value: 1.46 +/- 0.10 mM); format: functional
[4] = Tmax in Sprague-Dawley rat at 10 mg/kg, iv; format: ADME, organism-based; set-up: dose 10 mg/kg, route intravenous; conditions: in vivo; procedure, shortened: as §1
Mus musculus [5] = test: Reduction in glucose excursion in ICR mouse compound administered as single dose measured at 15 mins post dose by oral glucose tolerance test; format: functional, organism-based
Procedure, shortened: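 Fasted ICR mice (16 h) given a single oral dose, 5 or 15 mg/kg in 0.5% methylcellulose (10 mL/kg). Oral glucose challenge 2.5 g/kg given 30 min later. Blood glucose read at 0, 15, 30, 60, 90 and 120 min for AUC. Vehicle control included; mean ± SE, Student's t-test.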

Cytochrome P450 2C9 = Cytochrome P450 2C9 (Homo sapiens, UniProt P11712); test: Inhibition of CYP2C9 (unknown origin); format: ADME
Chain of Cytochrome P450 2C9 (P11712 whole entry): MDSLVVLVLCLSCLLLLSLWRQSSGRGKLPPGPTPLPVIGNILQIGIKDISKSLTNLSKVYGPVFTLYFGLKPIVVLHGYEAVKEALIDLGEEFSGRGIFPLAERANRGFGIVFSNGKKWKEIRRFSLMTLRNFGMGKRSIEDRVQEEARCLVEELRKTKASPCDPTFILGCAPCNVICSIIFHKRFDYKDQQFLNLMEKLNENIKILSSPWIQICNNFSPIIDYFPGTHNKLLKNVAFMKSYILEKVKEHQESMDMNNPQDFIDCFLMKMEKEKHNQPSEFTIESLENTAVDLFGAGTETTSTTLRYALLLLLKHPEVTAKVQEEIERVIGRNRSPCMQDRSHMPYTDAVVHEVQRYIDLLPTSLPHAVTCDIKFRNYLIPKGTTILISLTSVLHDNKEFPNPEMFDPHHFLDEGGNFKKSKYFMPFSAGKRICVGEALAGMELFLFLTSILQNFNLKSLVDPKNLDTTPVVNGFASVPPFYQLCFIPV

[6] = Mean residence time in Sprague-Dawley rat at 10 mg/kg, iv; format: ADME, organism-based; set-up: dose 10 mg/kg, route intravenous; conditions: in vivo; procedure, shortened: as §1
[7] = AUC (0 to t) in Sprague-Dawley rat at 10 mg/kg, iv; format: ADME, organism-based; set-up: dose 10 mg/kg, route intravenous; conditions: plasma; procedure, shortened: as §1
Rattus norvegicus [8] = test: Oral bioavailability in Sprague-Dawley rat at 20 mg/kg; format: ADME, organism-based; conditions: in vivo; procedure, shortened: as §1
[9] = Half life in Sprague-Dawley rat at 10 mg/kg, iv; format: ADME, organism-based; set-up: dose 10 mg/kg, route intravenous; conditions: in vivo; procedure, shortened: as §1
Mus musculus [10] = test: Reduction in random blood glucose level in C57BKS db/db mouse at 15 mg/kg/day, po (Rvb =23.3 +/- 1.0 mM); format: functional
[11] = Half life in Sprague-Dawley rat at 20 mg/kg, po; format: ADME, organism-based; set-up: dose 20 mg/kg, route oral; conditions: in vivo; procedure, shortened: as §1
[12] = Cmax in Sprague-Dawley rat at 10 mg/kg, iv; format: ADME, organism-based; set-up: dose 10 mg/kg, route intravenous; conditions: in vivo; procedure, shortened: as §1
[13] = Cmax in Sprague-Dawley rat at 20 mg/kg, po; format: ADME, organism-based; set-up: dose 20 mg/kg, route oral; conditions: in vivo; procedure, shortened: as §1
Cytochrome P450 3A4 = Cytochrome P450 3A4 (Homo sapiens, UniProt P08684); test: Inhibition of CYP3A4 (unknown origin); format: ADME
Chain of Cytochrome P450 3A4 (P08684 whole entry): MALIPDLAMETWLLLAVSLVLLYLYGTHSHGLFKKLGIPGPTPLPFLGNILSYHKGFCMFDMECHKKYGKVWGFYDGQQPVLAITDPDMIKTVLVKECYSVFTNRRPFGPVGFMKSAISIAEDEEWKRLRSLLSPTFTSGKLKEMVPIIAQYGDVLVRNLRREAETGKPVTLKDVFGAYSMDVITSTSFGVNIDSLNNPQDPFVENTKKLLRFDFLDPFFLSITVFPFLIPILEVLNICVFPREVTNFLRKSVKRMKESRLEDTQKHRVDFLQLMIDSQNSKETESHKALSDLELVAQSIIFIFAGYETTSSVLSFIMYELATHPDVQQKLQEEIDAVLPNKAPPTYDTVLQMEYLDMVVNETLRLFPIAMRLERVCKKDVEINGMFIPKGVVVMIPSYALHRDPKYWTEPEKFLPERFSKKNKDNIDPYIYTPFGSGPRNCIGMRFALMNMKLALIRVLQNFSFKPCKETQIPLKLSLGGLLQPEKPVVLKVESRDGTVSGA

[14] = Apparent clearance in Sprague-Dawley rat at 10 mg/kg, iv; format: ADME, organism-based; set-up: dose 10 mg/kg, route intravenous; conditions: in vivo, read-out: CL(app) (converted); procedure, shortened: as §1
[15] = target: T1, Voltage-gated inwardly rectifying potassium channel KCNH2 (Homo sapiens, UniProt Q12809); test: Inhibition of human ERG expressed in CHO cells after 20 mins by patch clamp assay; format: cell-based
T1 sequence (Q12809 whole entry): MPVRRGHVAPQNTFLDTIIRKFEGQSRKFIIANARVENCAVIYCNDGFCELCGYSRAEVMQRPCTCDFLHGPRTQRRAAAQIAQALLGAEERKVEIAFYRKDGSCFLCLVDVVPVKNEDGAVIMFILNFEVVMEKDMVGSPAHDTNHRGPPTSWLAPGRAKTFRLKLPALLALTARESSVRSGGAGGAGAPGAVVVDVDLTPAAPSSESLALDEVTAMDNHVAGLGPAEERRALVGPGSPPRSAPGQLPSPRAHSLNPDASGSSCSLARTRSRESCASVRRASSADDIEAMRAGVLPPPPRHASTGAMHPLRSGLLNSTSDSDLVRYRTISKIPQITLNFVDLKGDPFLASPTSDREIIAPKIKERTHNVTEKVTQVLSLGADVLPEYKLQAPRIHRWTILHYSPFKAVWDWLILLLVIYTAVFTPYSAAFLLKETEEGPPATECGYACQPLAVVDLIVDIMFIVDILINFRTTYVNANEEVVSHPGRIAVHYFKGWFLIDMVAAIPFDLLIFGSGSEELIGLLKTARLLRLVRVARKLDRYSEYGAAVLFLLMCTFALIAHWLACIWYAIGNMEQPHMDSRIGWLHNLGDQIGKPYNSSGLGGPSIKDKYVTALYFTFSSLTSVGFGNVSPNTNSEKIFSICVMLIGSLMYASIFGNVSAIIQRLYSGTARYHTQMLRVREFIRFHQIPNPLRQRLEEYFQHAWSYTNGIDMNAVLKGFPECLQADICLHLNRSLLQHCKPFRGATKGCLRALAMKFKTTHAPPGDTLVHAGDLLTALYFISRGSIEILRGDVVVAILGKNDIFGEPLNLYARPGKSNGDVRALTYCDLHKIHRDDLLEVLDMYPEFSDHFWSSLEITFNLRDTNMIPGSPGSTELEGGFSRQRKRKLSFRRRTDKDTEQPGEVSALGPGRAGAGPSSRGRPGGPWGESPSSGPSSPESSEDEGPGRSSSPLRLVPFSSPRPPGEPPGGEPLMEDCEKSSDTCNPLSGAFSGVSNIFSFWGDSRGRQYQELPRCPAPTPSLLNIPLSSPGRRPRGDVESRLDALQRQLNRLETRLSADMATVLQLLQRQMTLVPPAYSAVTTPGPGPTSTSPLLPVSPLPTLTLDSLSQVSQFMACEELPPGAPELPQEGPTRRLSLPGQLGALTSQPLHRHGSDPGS

Mus musculus [16] = test: Reduction in fasting blood glucose level in C57BKS db/db mouse at 15 mg/kg/day, po (Rvb =23.0 +/- 1.0 mM); format: functional
Mus musculus [17] = test: Reduction in total cholesterol content in C57BKS db/db mouse at 15 mg/kg/day, po; format: functional, organism-based
Rattus norvegicus [18] = test: AUC (0 to infinity) in Sprague-Dawley rat at 20 mg/kg, po; format: ADME, organism-based, Plasma; set-up: time infinity, dose 20 mg/kg, route oral; conditions: in vivo; procedure, shortened: as §1
[19] = target: T1, Voltage-gated inwardly rectifying potassium channel KCNH2; test: Inhibition of human ERG expressed in CHO cells after 20 mins by thallium assay; format: cell-based
Procedure, shortened: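 CHO-hERG-ZG cells grown with 100 μg/mL G418 and 100 μg/mL hygromycin B, then seeded and incubated 16–18 h at 37 °C. Cells held in loading buffer 90 min in the dark at RT, switched to assay buffer, and exposed to compound 20 min in the dark at RT. FluxOR thallium flux read on FDSS: baseline to 10 s, stimulus buffer added at 10 s, recording to 180 s.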

[20] = Tmax in Sprague-Dawley rat at 20 mg/kg, po; format: ADME, organism-based; set-up: dose 20 mg/kg, route oral; conditions: in vivo; procedure, shortened: as §1
[21] = AUC (0 to t) in Sprague-Dawley rat at 20 mg/kg, po; format: ADME, organism-based; set-up: dose 20 mg/kg, route oral; conditions: plasma; procedure, shortened: as §1
Rattus norvegicus [22] = test: AUC (0 to infinity) in Sprague-Dawley rat at 10 mg/kg, iv; format: ADME, organism-based, Plasma; set-up: time infinity, dose 10 mg/kg, route intravenous; conditions: in vivo; procedure, shortened: as §1
[23] = Half life in Sprague-Dawley rat at 20 mg/kg, iv; format: ADME, organism-based; set-up: dose 20 mg/kg, route intravenous; conditions: in vivo; procedure, shortened: as §1
[24] = Mean residence time in Sprague-Dawley rat at 50 mg/kg, po; format: ADME, organism-based; set-up: dose 50 mg/kg, route oral; conditions: in vivo; procedure, shortened: as §1
Rattus norvegicus [25] = test: Oral bioavailability in Sprague-Dawley rat at 50 mg/kg; format: ADME, organism-based; conditions: in vivo; procedure, shortened: as §1
[26] = Tmax in Sprague-Dawley rat at 20 mg/kg, iv; format: ADME, organism-based; set-up: dose 20 mg/kg, route intravenous; conditions: in vivo; procedure, shortened: as §1
[27] = Tmax in Sprague-Dawley rat at 50 mg/kg, po; format: ADME, organism-based; set-up: dose 50 mg/kg, route oral; conditions: in vivo; procedure, shortened: as §1
Rattus norvegicus [28] = test: Apparent clearance in Sprague-Dawley rat at 20 mg/kg, iv; format: ADME, organism-based; set-up: dose 20 mg/kg, route intravenous; conditions: in vivo; procedure, shortened: as §1
Rattus norvegicus [29] = test: AUC (0 to infinity) in Sprague-Dawley rat at 50 mg/kg, po; format: ADME, organism-based, Plasma; set-up: time infinity, dose 50 mg/kg, route oral; conditions: in vivo; procedure, shortened: as §1
[30] = Cmax in Sprague-Dawley rat at 50 mg/kg, po; format: ADME, organism-based; set-up: dose 50 mg/kg, route oral; conditions: in vivo; procedure, shortened: as §1
[31] = Mean residence time in Sprague-Dawley rat at 20 mg/kg, iv; format: ADME, organism-based; set-up: dose 20 mg/kg, route intravenous; conditions: in vivo; procedure, shortened: as §1
[32] = Cmax in Sprague-Dawley rat at 20 mg/kg, iv; format: ADME, organism-based; set-up: dose 20 mg/kg, route intravenous; conditions: in vivo; procedure, shortened: as §1
[33] = AUC (0 to t) in Sprague-Dawley rat at 50 mg/kg, po; format: ADME, organism-based; set-up: dose 50 mg/kg, route oral; conditions: plasma; procedure, shortened: as §1
[34] = Half life in Sprague-Dawley rat at 50 mg/kg, po; format: ADME, organism-based; set-up: dose 50 mg/kg, route oral; conditions: in vivo; procedure, shortened: as §1
Rattus norvegicus [35] = test: AUC (0 to infinity) in Sprague-Dawley rat at 20 mg/kg, iv; format: ADME, organism-based, Plasma; set-up: dose 20 mg/kg, route intravenous, time infinity; conditions: in vivo; procedure, shortened: as §1
[36] = AUC (0 to t) in Sprague-Dawley rat at 20 mg/kg, iv; format: ADME, organism-based; set-up: dose 20 mg/kg, route intravenous; conditions: plasma; procedure, shortened: as §1
Dipeptidyl peptidase 2 = Dipeptidyl peptidase 2 (Homo sapiens, UniProt Q9UHL4); test: Inhibition of DPP7 (unknown origin) expressed in baculovirus expression system using Nle-Pro-AMC as substrate by continuous fluorometric assay
Prolyl endopeptidase FAP = target: T2, Prolyl endopeptidase FAP (Homo sapiens, UniProt Q12884); test: Inhibition of FAP (unknown origin) expressed in baculovirus expression system using Nle-Pro-AMC as substrate by continuous fluorometric assay
T2 sequence (Q12884 whole entry): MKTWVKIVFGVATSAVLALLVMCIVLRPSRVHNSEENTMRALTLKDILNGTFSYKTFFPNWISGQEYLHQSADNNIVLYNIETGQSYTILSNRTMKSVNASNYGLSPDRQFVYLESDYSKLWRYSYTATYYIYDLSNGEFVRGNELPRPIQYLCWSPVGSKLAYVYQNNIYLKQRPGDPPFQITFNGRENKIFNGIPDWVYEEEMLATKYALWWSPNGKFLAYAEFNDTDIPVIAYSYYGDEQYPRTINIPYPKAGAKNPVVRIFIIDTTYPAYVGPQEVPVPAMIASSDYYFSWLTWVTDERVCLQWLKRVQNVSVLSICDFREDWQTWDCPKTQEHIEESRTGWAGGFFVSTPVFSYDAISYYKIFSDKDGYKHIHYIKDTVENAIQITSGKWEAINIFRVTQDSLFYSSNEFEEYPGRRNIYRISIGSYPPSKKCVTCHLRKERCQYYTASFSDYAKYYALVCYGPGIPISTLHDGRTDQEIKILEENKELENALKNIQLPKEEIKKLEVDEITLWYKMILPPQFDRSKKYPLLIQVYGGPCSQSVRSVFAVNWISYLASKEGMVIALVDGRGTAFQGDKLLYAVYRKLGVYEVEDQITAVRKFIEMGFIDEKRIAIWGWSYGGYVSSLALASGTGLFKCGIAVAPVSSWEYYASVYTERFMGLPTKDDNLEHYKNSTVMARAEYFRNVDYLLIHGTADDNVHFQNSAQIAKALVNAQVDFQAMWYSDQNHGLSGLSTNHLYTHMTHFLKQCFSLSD

Structure (SMILES): N#C[C@@H]1C[C@@H]2CCC[C@@H]2N1C(=O)C[C@H](N)Cc1cc(F)c(F)cc1F
- Activity (Mus musculus [1]): 0.85 mM
- MRT [2]: 2.81 h
- Activity (Mus musculus [3]): 1.43 mEq/L
- Tmax [4]: 0.5 h
- Activity (Mus musculus [5]): Dose-dependent effect
- IC50 (Cytochrome P450 2C9): Not Active
- MRT [6]: 2.71 h
- AUC(0-t) [7]: 4470 ng·h/mL
- F (Rattus norvegicus [8]): 22.8%
- half-life [9]: 2.39 h
- Activity (Mus musculus [10]): 21.3 mM
- half-life [11]: 2.74 h
- Cmax [12]: 1120 ng/mL
- Cmax [13]: 509 ng/mL
- IC50 (Cytochrome P450 3A4): 2.25 µM
- clearance [14]: 33.5 mL/min/kg
- IC50 [15]: > 40 µM
- Activity (Mus musculus [16]): 19.7 mM
- Activity (Mus musculus [17]): inactive
- AUC (Rattus norvegicus [18]): 2360 ng/mL.hr
- IC50 [19]: 55.3 µM
- Tmax [20]: 0.5 h
- AUC(0-t) [21]: 2040 ng·h/mL
- AUC (Rattus norvegicus [22]): 4974 ng·h/mL

Structure (SMILES): N#C[C@@H]1C[C@H](F)CN1C(=O)C[C@H](N)Cc1cc(F)c(F)cc1F
- half-life [23]: 2.33 h
- MRT [24]: 3.03 h
- Activity (Mus musculus [5]): Dose-dependent effect
- IC50 (Cytochrome P450 2C9): Not Active
- F (Rattus norvegicus [25]): 53.2%
- Tmax [26]: 0.3 h
- Tmax [27]: 0.3 h
- IC50 (Cytochrome P450 3A4): 56.5 µM
- CL(app) (Rattus norvegicus [28]): 57 mL/min/kg
- AUC (Rattus norvegicus [29]): 8935 ng·h/mL
- Cmax [30]: 2690 ng/mL
- MRT [31]: 2.93 h
- Cmax [32]: 2710 ng/mL
- IC50 [15]: > 40 µM
- AUC(0-t) [33]: 8840 ng·h/mL
- half-life [34]: 2.03 h
- AUC (Rattus norvegicus [35]): 5870 ng/mL.hr
- IC50 [19]: 97.7 µM
- AUC(0-t) [36]: 5840 ng·h/mL

Structure (SMILES): N#C[C@@H]1C[C@H](F)CN1C(=O)C[C@H](N)Cc1ccccc1
- IC50 (Dipeptidyl peptidase 2): Not Active

Structure (SMILES): N#C[C@@H]1CCCN1C(=O)CNC12CC3CC(CC(O)(C3)C1)C2 [VILDAGLIPTIN]
- Activity (Mus musculus [1]): 0.75 mM
- Activity (Mus musculus [3]): 1.07 mEq/L
- Activity (Mus musculus [10]): 22.2 mM
- Activity (Mus musculus [16]): 18.5 mM
- Activity (Mus musculus [17]): inactive

Structure (SMILES): Cc1ccccc1C[C@@H](N)CC(=O)N1[C@H](C#N)C[C@@H]2CCC[C@@H]21
- IC50 (Prolyl endopeptidase FAP; read-out: IC50): 110 µM
- IC50 (Dipeptidyl peptidase 2): Not Active

Structure (SMILES): N#C[C@@H]1C[C@@H]2CCC[C@@H]2N1C(=O)C[C@H](N)Cc1cccc(F)c1
- IC50 (Prolyl endopeptidase FAP): Not Active
- IC50 (Dipeptidyl peptidase 2): Not Active

Structure (SMILES): Cc1ccccc1C[C@@H](N)CC(=O)N1C[C@@H](F)C[C@H]1C#N
- IC50 (Dipeptidyl peptidase 2): Not Active
